Compounds with a hit are over-represented: about 2.4% of the library has one in this group of screens.
INS-1E GSIS act – GLuc luminescence reporter in INS-1E cells, primary screen for activators of glucose-dependent secretion of insulin | activation, % at 16.6 µM | actives 0.61% (n = 370,000) | INS-1E GLuc reporter insulin secretion, 2-3 h;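 active means lowest replicate activation of at least 40%, so every replicate reaches that level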
HIV Env fusion – inhibitors of HIV-1 Env-driven cell-cell fusion, primary screen, HeLa-JRFL effector, CEM21 target cells, luciferase | inhibition, % at 12.3 µM | actives 1.1% (n = 360,000) | AID 651610, 2012;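 active means mean replicate inhibition score of at least 50 and every replicate individually at or above 50; inconclusive means only one of the two criteria met; inactive means mean below 50 and not all replicates reaching 50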
Rtt109 HAT inh – inhibitors of C. albicans Rtt109/Vps75 HAT, primary screen, biochemical, ThioGlo CoA-SH fluorescence, plate reader; Histone acetyltransferase RTT109 (Candida albicans (strain SC5314 / ATCC MYA-2876)), …; purified Rtt109/Vps75, 4 h; inhibition, % at 34.9 µM; actives 0.16% (n = 330,000); AID 540336, 2011;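 active means inhibition of at least 50% in every replicate; inconclusive means best replicate reaches 50% inhibition but some replicates fall short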
Target sequence (Q5AAJ8 whole entry, looked up): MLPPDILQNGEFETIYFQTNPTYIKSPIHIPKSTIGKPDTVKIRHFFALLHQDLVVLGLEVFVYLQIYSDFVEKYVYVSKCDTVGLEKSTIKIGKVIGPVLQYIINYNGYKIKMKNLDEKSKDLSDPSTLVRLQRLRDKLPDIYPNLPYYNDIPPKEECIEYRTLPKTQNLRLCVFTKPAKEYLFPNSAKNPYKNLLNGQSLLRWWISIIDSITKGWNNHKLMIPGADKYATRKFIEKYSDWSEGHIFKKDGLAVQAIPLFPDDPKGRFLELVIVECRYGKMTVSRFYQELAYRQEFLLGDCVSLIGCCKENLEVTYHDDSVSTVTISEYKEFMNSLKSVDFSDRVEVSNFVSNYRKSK
dFosB activator – activators of delta FosB homodimer, primary screen, biochemical, fluorescence polarization, TAMRA-CDK5 oligo, single point. Protein FosB (Mus musculus), P13346. purified delta FosB; percent of positive-control signal above neutral wells. activation, % at 25 µM. actives 0.99% (n = 340,000);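 active means mean activation above about 17%, with every replicate also reaching it, limit read from the data, passing the limit was not always enough; inconclusive means only one of the two conditions met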
Cneo AK release – Cryptococcus neoformans cell lysis inducers, primary screen, AK release luminescence, single concentration. C. neoformans lysis, adenylate kinase release luminescence, 4 h; normalised: neutral wells 0, clomiphene wells 100. lysis activity, % at 15 µM. actives 0.2% (n = 360,000). AID 651654, 2012;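 active means mean lysis activity across replicates of at least 80%, whatever share of replicates individually reach that level; inactive means mean lysis activity below 80%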
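Material – log-phase Cryptococcus neoformans yeast cells · Input – 5 × 10^6 yeast cells/mL · Medium – fresh YPD growth medium · Doses – single compound concentration per well · Timing – static 4 h at 37 °C with compound, 1 h detection · Detection – adenylate kinase release luminescence · Read-out – signal increase indicating cell lysis · Control set – Clomiphene as positive lysis control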
miR122 inh – miR-122 Renilla sensor signal increase in Huh7, primary screen, miR-122 inhibitor project, cell-based, single point, plate reader; Huh7 miR-122 Renilla luciferase sensor, 48 h; neutral wells = 0, positive control = 100; activation (reporter increase), % at 12.5 µM; actives 0.3% (n = 340,000);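 active means mean replicate activation score at least 90 and every replicate individually at or above 90; inconclusive means only one of the two criteria met; inactive means neither criterion met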;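 further: higher luciferase means less miR-122 activity so hits act as miR-122 inhibitors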
Hits are given with their value; [ ] = remark or other dose.

Screening Cc1noc(C)c1S(=O)(=O)N(C)C[C@@H]1Oc2ccc(NC(=O)Cc3ccccc3)cc2CC(=O)N([C@H](C)CO)C[C@@H]1C returned INS-1E GSIS act inactive, HIV Env fusion 64.9[16.7 µM], Cneo AK release inactive and miR122 inh inactive.
For CC(=O)c1sc(NC(=O)c2ccccc2F)nc1-c1ccccc1 the results were INS-1E GSIS act inactive, HIV Env fusion inactive, Rtt109 HAT inh inactive and dFosB activator inactive.
Screening NC1=C(Cl)C(=O)c2ccccc2C1=O returned INS-1E GSIS act inactive, HIV Env fusion inactive, Rtt109 HAT inh inactive and dFosB activator inactive.
CCCOc1ccc(Cn2cnc3ccccc32)cc1 was read as INS-1E GSIS act inactive, HIV Env fusion 60.1, Rtt109 HAT inh inactive, dFosB activator inactive, Cneo AK release inactive and miR122 inh inactive.
For COc1ccccc1CNC(=O)COC(=O)CSc1ccc(C)c(C)c1 the results were INS-1E GSIS act inactive, HIV Env fusion 68, Rtt109 HAT inh inactive, dFosB activator inactive, Cneo AK release inactive and miR122 inh inactive.
`C[C@H]1CN([C@@H](C)CO)C(=O)c2cccc(NC(=O)Nc3ccc4c(c3)OCO4)c2O[C@@H]1CN(C)C` gave INS-1E GSIS act inactive, Cneo AK release inactive and miR122 inh inactive.
O=C(c1cccc(S(=O)(=O)N2CCN(c3ccccc3)CC2)c1)N1CCCC(C(F)(F)F)C1 (stereo not given) was read as INS-1E GSIS act inactive, HIV Env fusion 71, Rtt109 HAT inh inactive, dFosB activator inactive, Cneo AK release inactive and miR122 inh inactive.
COc1ccccc1S(=O)(=O)N[C@H]1CC[C@H](CCNC(=O)C2CC2)O[C@@H]1CO was read as INS-1E GSIS act inactive, HIV Env fusion inactive and Cneo AK release inactive.
Cc1cc(Cl)c(S(=O)(=O)NCc2ccccc2)cc1OCC(N)=O was read as HIV Env fusion inactive, Rtt109 HAT inh inactive, dFosB activator inactive, Cneo AK release inactive and miR122 inh 174.
Screening COc1ccc(C(=O)Nc2nnc(CC(=O)N/N=C/c3ccc(O)cc3O)s2)cc1 returned INS-1E GSIS act inactive, HIV Env fusion inactive, Rtt109 HAT inh inactive and dFosB activator 36.
For C/C=C1\COC(C(=O)NCc2ccccc2)(C(F)(F)F)C=C1C=C(C)C (stereo not given) the results were INS-1E GSIS act 112.2, HIV Env fusion inactive, Rtt109 HAT inh inactive, dFosB activator inactive and Cneo AK release inactive.
For O=C(NNC(=O)C(c1ccccc1)c1ccccc1)c1ccccn1 the results were INS-1E GSIS act inactive, HIV Env fusion 74, Rtt109 HAT inh inactive and dFosB activator inactive.
Cc1ccc2nc(NC(=O)c3cccs3)sc2c1 was read as HIV Env fusion inactive, Rtt109 HAT inh inactive, dFosB activator inactive, Cneo AK release inactive and miR122 inh inactive.
For CC(C)Cc1nc2oc3c(NCc4cccnc4)ncnc3c2c2c1CCC2 the results were INS-1E GSIS act 75.3, HIV Env fusion inactive, Rtt109 HAT inh inactive, dFosB activator inactive, Cneo AK release inactive and miR122 inh inactive.
`COCC#Cc1cnc2c(c1)C(=O)N([C@@H](C)CO)C[C@H](C)[C@H](CN(C)C(=O)c1cnccn1)O2` gave INS-1E GSIS act inactive, HIV Env fusion inactive, Cneo AK release inactive and miR122 inh inactive.
COc1ccc(/C=C2\SC(=O)N(CC(=O)NNC(=O)c3ccccc3O)C2=O)cc1OC was read as INS-1E GSIS act inactive, HIV Env fusion inactive, Rtt109 HAT inh inactive and dFosB activator inactive.
Screening C/C=C/c1ccc([C@H]2[C@@H](CO)N(C(=O)c3cnccn3)C23CN(C(=O)C2CC2)C3)cc1 returned INS-1E GSIS act inactive.
Screening O=S(=O)(NC1CC1)c1ccc(S(=O)(=O)N2CCCc3ccccc32)cc1 returned INS-1E GSIS act inactive, HIV Env fusion 69, Rtt109 HAT inh inactive, dFosB activator inactive, Cneo AK release inactive and miR122 inh inactive.
CN(C)C(=O)c1ccc(-c2cccc(-c3nc(C(=O)N(C)C)cc4c3[C@H](CCO)N([S@@](=O)C(C)(C)C)C4)c2)cc1 was read as INS-1E GSIS act inactive, HIV Env fusion inactive and Cneo AK release inactive.
For C[C@@H](O)C#Cc1ccc([C@@H]2[C@H](CO)N3CCCCN(CC4CC4)C[C@@H]23)cc1 the results were INS-1E GSIS act inactive, Cneo AK release 103 and miR122 inh inactive.
CC1=NS(=O)(=O)NC(C)(C)C1 was read as INS-1E GSIS act 52.5, HIV Env fusion inactive, Rtt109 HAT inh inactive and dFosB activator inactive.
`CN(C)C(=O)c1ccc(-c2ccc([C@H]3[C@H](CO)N4CCCCN(CCC(F)(F)F)C[C@@H]34)cc2)cc1` gave INS-1E GSIS act inactive, Cneo AK release 96 and miR122 inh inactive.
`CC(=O)c1ccc(NC(=O)C2CCCN(S(=O)(=O)c3ccc(-n4cnnn4)cc3)C2)cc1` (stereo not given) gave INS-1E GSIS act inactive, HIV Env fusion inactive, Rtt109 HAT inh inactive, dFosB activator inactive, Cneo AK release inactive and miR122 inh inactive.
`Cc1noc(C)c1NC(=O)N(C)C[C@H]1Oc2ccc(NC(=O)Nc3cccc4ccccc34)cc2C(=O)N([C@@H](C)CO)C[C@H]1C` gave INS-1E GSIS act inactive, HIV Env fusion inactive, Cneo AK release inactive and miR122 inh inactive.
`COc1cccc(S(=O)(=O)N2CC3(CCN(C)CC3)c3c([nH]c4cc(OC)ccc34)[C@@H]2CO)c1` gave INS-1E GSIS act inactive.
Screening CC(C)NC(=O)N(C)C[C@H]1Oc2ccc(NC(=O)CCC(F)(F)F)cc2C(=O)N([C@H](C)CO)C[C@H]1C returned INS-1E GSIS act inactive, Cneo AK release inactive and miR122 inh inactive.
CCOc1ccc(OCc2cccc(C(=O)N3CCOCC3)c2)cc1 was read as HIV Env fusion 83.5, Rtt109 HAT inh inactive, dFosB activator inactive, Cneo AK release inactive and miR122 inh inactive.
For O=C(C[C@H]1CC[C@@H]2[C@H](COC[C@H](O)CN2CC2CCOCC2)O1)NCc1ccc(Cl)cc1 the results were INS-1E GSIS act inactive, HIV Env fusion inactive, Cneo AK release 86.3 and miR122 inh inactive.

Assay outcomes as filed in PubChem BioAssay.
